Results published in ChEMBL document CHEMBL3792331, “Identification and synthesis of potent and selective pyridyl-isoxazole based agonists of sphingosine-1-phosphate 1 (S1P1)” (Bioorg Med Chem Lett, 2016).

What was measured:
Liver microsome [1] = experiment: Stability in human liver microsomes assessed as compound remaining; type: ADME
Liver microsome [2] = experiment: Stability in rat liver microsomes assessed as compound remaining; type: ADME
[3] = Stability in mouse liver microsomes assessed as compound remaining; type: ADME
[4] = Half life in mouse at 2 mg/kg, iv; type: ADME, organism-based; settings: in vivo
[5] = Clearance in mouse at 2 mg/kg, iv; type: ADME, organism-based; settings: in vivo
Mus musculus [6] = experiment: Clearance in mouse at 2 mg/kg, iv relative to hepatic blood flow; type: ADME, organism-based, Liver; settings: in vivo
[7] = Volume of distribution at steady state in mouse at 2 mg/kg, iv; type: ADME, organism-based; settings: in vivo, read-out: Vdss
Method in brief: (§1)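 Multi-species pharmacokinetic study with separate iv and oral dosing arms. Steady-state volume of distribution was taken from the iv arm: 2 mg/kg in mouse and rat, 1 mg/kg in cynomolgus monkey and dog. Oral doses in the same study were 5 mg/kg in mouse and rat and 1 mg/kg in monkey and dog.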

[8] = Oral bioavailability in mouse at 5 mg/kg; type: ADME, organism-based; settings: in vivo
Mus musculus [9] = experiment: Ratio of Cmax to Cmin in mouse at 5 mg/kg, po; type: ADME, organism-based; settings: in vivo
[10] = Half life in rat at 2 mg/kg, iv; type: ADME, organism-based; settings: in vivo
[11] = Clearance in rat at 2 mg/kg, iv; type: ADME, organism-based; settings: in vivo
Rattus norvegicus [12] = experiment: Clearance in rat at 2 mg/kg, iv relative to hepatic blood flow; type: ADME, organism-based, Liver; settings: in vivo
[13] = Volume of distribution at steady state in rat at 2 mg/kg, iv; type: ADME, organism-based; settings: in vivo, read-out: Vdss; method in brief: as §1
[14] = Oral bioavailability in rat at 5 mg/kg; type: ADME, organism-based; settings: in vivo
Rattus norvegicus [15] = experiment: Ratio of Cmax to Cmin in rat at 5 mg/kg, po; type: ADME, organism-based; settings: in vivo
[16] = Half life in cynomolgus monkey at 1 mg/kg, iv; type: ADME, organism-based, Macaca fascicularis; settings: in vivo
[17] = Clearance in cynomolgus monkey at 1 mg/kg, iv; type: ADME, organism-based, Macaca fascicularis; settings: in vivo
Cynomolgus monkey [18] = experiment: Clearance in cynomolgus monkey at 1 mg/kg, iv relative to hepatic blood flow; type: ADME, organism-based, Macaca fascicularis, Liver; settings: in vivo
[19] = Volume of distribution at steady state in cynomolgus monkey at 1 mg/kg, iv; type: ADME, organism-based, Macaca fascicularis; settings: in vivo, read-out: Vdss; method in brief: as §1
[20] = Oral bioavailability in cynomolgus monkey at 1 mg/kg; type: ADME, organism-based, Macaca fascicularis; settings: in vivo
Cynomolgus monkey [21] = experiment: Ratio of Cmax to Cmin in cynomolgus monkey at 1 mg/kg, po; type: ADME, organism-based, Macaca fascicularis; settings: in vivo
[22] = Half life in dog at 1 mg/kg, iv; type: ADME, organism-based, Canis lupus familiaris; settings: in vivo
[23] = Clearance in dog at 1 mg/kg, iv; type: ADME, organism-based, Canis lupus familiaris; settings: in vivo
Canis familiaris [24] = experiment: Clearance in dog at 1 mg/kg, iv relative to hepatic blood flow; type: ADME, organism-based, Canis lupus familiaris, Liver; settings: in vivo
[25] = Volume of distribution at steady state in dog at 1 mg/kg, iv; type: ADME, organism-based, Canis lupus familiaris; settings: in vivo, read-out: Vdss; method in brief: as §1
[26] = Oral bioavailability in dog at 1 mg/kg; type: ADME, organism-based, Canis lupus familiaris; settings: in vivo
Canis familiaris [27] = experiment: Ratio of Cmax to Cmin in dog at 1 mg/kg, po; type: ADME, organism-based, Canis lupus familiaris; settings: in vivo
Rattus norvegicus [28] = experiment: Anti-inflammatory activity in Lewis rat complete Freund's adjuvant-induced arthritis model of human rheumatoid arthritis assessed as reduction in hind paw swelling at 0.5 and 3 mg/kg, po QD for 21 days starting at day 0 by plethysmometry; type: functional, organism-based
Method in brief: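 Male Lewis rats given complete Freund's adjuvant with heat-killed Mycobacterium butyricum subcutaneously at the tail base. Dosed orally once daily for 21 days from day 0. Hind paw volume measured by water displacement plethysmometry at baseline and over three weeks; increase above baseline calculated. Compared with vehicle, p<0.05.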

Stability (Liver microsome [1]): 88% | Stability (Liver microsome [2]): 100% | Stability [3]: 100% | half-life [4]: 270 min | clearance [5]: 0.3 mL/min/kg | CL (Mus musculus [6]): < 1% | Vd [7]: 0.1 L/kg | bioavailability [8]: 70% | Ratio (Mus musculus [9]): 2.8 | half-life [10]: 288 min | clearance [11]: 1 mL/min/kg | CL (Rattus norvegicus [12]): 1.4% | Vd [13]: 0.4 L/kg | bioavailability [14]: 100% | Ratio (Rattus norvegicus [15]): 26 | half-life [16]: 66 min | clearance [17]: 14 mL/min/kg | CL (Cynomolgus monkey [18]): 32% | Vd [19]: 0.5 L/kg | bioavailability [20]: 12% | Ratio (Cynomolgus monkey [21]): > 400 | half-life [22]: 366 min | clearance [23]: 2.6 mL/min/kg | CL (Canis familiaris [24]): 8.4% | Vd [25]: 0.7 L/kg | bioavailability [26]: 87% | Ratio (Canis familiaris [27]): 7.4
Structure (SMILES): O=C(O)C1CN(Cc2ccc(-c3noc(-c4onc(-c5ccccn5)c4C(F)(F)F)n3)cc2)C1
Activity (Rattus norvegicus [28]): Dose-dependent effect
